Only some compounds are listed: those with a hit (about 4% of all), similar ones and a draw of the others.
FGF22 binding: FGF22 (human) thermal shift binding. Q9HCT0. recombinant FGF22 thermal shift, SYPRO orange fluorescence; percent of sucrose octasulfate shift, DMSO zero. activity (Tm shift, normalised), % at 9.99 µM. 340,000 tested, 1.5% active. AID 651658;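 active = mean Tm shift, scaled 0 neutral to 100 positive control, at about 1.3% or above, every replicate too, limit read from the data; inconclusive = no clear call, values can overlap the other calls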
Target sequence (Q9HCT0 whole entry, looked up): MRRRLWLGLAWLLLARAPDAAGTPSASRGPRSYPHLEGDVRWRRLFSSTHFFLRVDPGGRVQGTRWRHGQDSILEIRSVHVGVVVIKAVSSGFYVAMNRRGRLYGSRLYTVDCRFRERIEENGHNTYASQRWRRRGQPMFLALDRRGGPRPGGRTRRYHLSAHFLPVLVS
E-sel inducer: E-selectin induction on HUVECs. 260,000 tested, 0.37% active. P16581. HUVEC E-selectin immunofluorescence imaging; normalized: neutral wells 0, TNF-alpha wells 100. activation, % at 7.58 µM. AID 686992;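 active = mean E-selectin-positive cell signal at least 10% of the positive control, reached in at least 60% of replicates, without over 20% cell loss; inconclusive = no rule given, readout overlaps actives, possibly toxicity-flagged; inactive = the rest, including those meeting only one limit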
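Test system: HUVEC; input: 3,000 HUVEC/well; measured by: immunofluorescence imaging; read-out: % PE-positive cells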
SIRT5 inh: inhibitors of human sirtuin-5 desuccinylase | Q9NXA8 | Purified SirT5, succinyl-peptide AMC, trypsin-coupled fluorescence | inhibition, % at 15 µM | 330,000 tested, 1.1% active | AID 652115; in the data active = inhibition above about 15%; inconclusive = no clear call, values can overlap the other calls
Target sequence (Q9NXA8 whole entry, looked up): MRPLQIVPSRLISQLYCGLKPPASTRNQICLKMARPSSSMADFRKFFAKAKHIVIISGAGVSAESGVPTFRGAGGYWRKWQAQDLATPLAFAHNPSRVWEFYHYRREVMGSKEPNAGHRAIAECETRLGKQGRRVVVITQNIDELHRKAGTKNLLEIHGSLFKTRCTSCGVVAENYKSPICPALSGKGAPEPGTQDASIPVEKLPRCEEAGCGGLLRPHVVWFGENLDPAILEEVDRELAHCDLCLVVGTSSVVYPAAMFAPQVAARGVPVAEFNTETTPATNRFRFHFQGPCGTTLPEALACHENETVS
rRNA inh HTS: inhibitors of bacterial rRNA selective over humanized ribosomes; E. coli WT GFP vs humanized-ribosome RFP mutants, fluorescence, 24 h; active compounds read low; DMSO median 0, no signal -100; GFP signal change (wild-type ribosome), % (concentration not given with the values); 350,000 tested, 1.6% active;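 active = significant combined selectivity score with lowered wild-type GFP, culture density cut under 30%, mutant RFP and density less affected; inactive = any of these conditions unmet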
C2C12 statin: protects C2C12 myotubes from simvastatin toxicity | rescue of ATP level, % at 7.49 µM | AID 602340 | 330,000 tested, 0.78% active | ATP luminescence, 48 h; scaled: DMSO 0, geranylgeraniol control 100;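 active = mean ATP rescue above about 67%, or every replicate alone reaching that limit, limit read from the data, passing the limit was not always enough; inconclusive = no clear call, values can overlap the other calls; inactive = mean under the limit and some replicate under it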;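 also: myotubes were challenged with 10 µM simvastatin during compound exposure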
FN deposition inh: fibronectin deposition inhibition; AH1F fibroblasts, Alexa488-fibronectin deposition fluorescence, overnight; inhibition, % at 12.6 µM; 350,000 tested, 0.086% active;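 active = mean inhibition across replicates of 30% or more, regardless of how many single replicates reach that level; inconclusive = mean under 30% yet at least half of replicates reach 30%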;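 also: positive control wells lacked labelled fibronectin entirely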
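Material: AH1F fibroblast monolayer depositing Alexa488-labelled fibronectin into matrix | Input: 10000 AH1F cells/well | Medium: DMEM plus 2% serum, read in PBS | Reagent: Alexa488-fibronectin, 24 nM final in well | Compound dosing: One dose per compound, pinned | Schedule: 1 h adhesion, overnight exposure | Measured by: Fluorescence at 485 nm excitation, 525 nm emission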
An asterisk follows results filed as active; ? = inconclusive; . = no result shown.

SMILES	FGF22 binding	E-sel inducer	SIRT5 inh	rRNA inh HTS	C2C12 statin	FN deposition inh
C[C@@H]1CN([C@@H](C)CO)C(=O)c2cccc(NC(=O)c3nc4ccccc4s3)c2O[C@H]1CN(C)CC1CC1	0	0	10	-1	10	.
Cc1ccc(NC(=O)c2ccc(CSc3ccccn3)cc2)c(O)c1	0	1	2	-36*	.	0
CC(=O)O[C@@H]1[C@H]2[C@@H](C[C@@H](C)[C@@H]3C=CC(=O)[C@@]13C)OC(=O)[C@@H]2C	0	0	-6	24	115*	-1
CCOc1ccc(NC(=O)CN(C)C(=O)c2cc([N+](=O)[O-])ccc2Sc2ccccc2)cc1OCC	19*	0	3	-12	1	-9
Cc1nn(-c2ccccc2)c2sc(C(=O)OCn3nnc4ccccc4c3=O)cc12	0	-1	17*	14	.	0
Cc1noc(C)c1-c1ccc(C(=O)Nc2cccc(C(F)(F)F)c2)c2occc12	0	2	19*	-14	-6	-12
COc1ccc(S(=O)(=O)Nc2ccc3c(c2)C(=O)N([C@H](C)CO)C[C@H](C)[C@H](CN(C)S(=O)(=O)c2cccs2)OCCCC[C@H](C)O3)cc1	0	.	18*	-3	97*	5
COc1ccc(Cc2c(C(C)(C)C)nc3c(C)cc(Br)cn23)c(C)c1	44*	-1	0	5	-3	-6
CN(C)C(=O)[C@H]1[C@H](CO)[C@H]2Cn3c(ccc(C4=CCCCC4)c3=O)[C@@H]1N2Cc1cccnc1	.	0	-33	3	-17	.
C[C@@H]1CN([C@H](C)CO)C(=O)c2cc(NC(=O)CCCN(C)C)ccc2O[C@@H](C)CCCCO[C@@H]1CN(C)Cc1ccc(C(F)(F)F)cc1	0	0	-4	0	.	.
CCCCN1C(=O)C(CC(=O)NCCCN(C)C)CC(C(=O)N(CC)CC)=C1C (configuration not stated)	43*	0	.	14	0	1
CCOC(=O)C1(CC2CC2)CCN(C(=O)c2cc(C)nc3ccc(CC)cc23)CC1	44*	4	0	-31	.	0
Cc1cccc(NC(=O)Nc2ccc(S(=O)(=O)Nc3onc(C)c3C)cc2)c1	1	0	8	-14	0	37*
COc1ccc(C(=O)Nc2nc3ccc(S(C)(=O)=O)cc3s2)cc1	.	.	.	.	.	-2
COc1cccc(-c2ccc3c(c2)O[C@@H](CN(C)C(=O)C2CCOCC2)[C@@H](C)CN([C@H](C)CO)S3(=O)=O)c1	0	0	-3	-5	4	.
C[C@@H]1CN([C@@H](C)CO)C(=O)c2cc(NC(=O)NC3CCCCC3)ccc2O[C@@H](C)CCCCO[C@H]1CN(C)S(=O)(=O)c1cccs1	0	1	.	0	.	.
COc1ccc(NC(=O)N(C)C[C@H]2Oc3cc(C#CCC(C)C)ccc3S(=O)(=O)N([C@@H](C)CO)C[C@H]2C)cc1	1	.	26*	.	18	.
N/C(=N\OC(=O)c1ccc(F)cc1)c1nonc1N	0	0	-2	-1	.	1
C[C@@H]1CN([C@@H](C)CO)C(=O)Cc2cc(NS(=O)(=O)c3ccc(F)cc3)ccc2O[C@@H]1CN(C)CC1CCCCC1	0	1	14	0	35	.
Cc1noc(C)c1COc1cccc(C(=O)Nc2ccc3c(c2)OCO3)c1	0	2	.	-17	0	6
O=C(COn1nnc2ccc(S(=O)(=O)N3CCOCC3)cc21)Nc1c(F)c(F)c(F)c(F)c1F	42	.	-2	-20*	11	3
CC1(C)CC(=O)C(CC(=O)Nc2cc(C(F)(F)F)ccc2Cl)C(=O)C1	44*	.	-3	-5	.	3
O=C(Nc1cccc(Cl)c1)N[C@@H]1CC[C@@H](CCNC(=O)C2CCCCC2)O[C@@H]1CO	0	0	3	-6	-5	-4

Assay outcomes deposited in PubChem BioAssay by Broad Institute.
